Measurements reported in ChEMBL document CHEMBL5104221, “ATP Mimetic Attack on the Nucleotide-Binding Domain to Overcome ABC Transporter Mediated Chemoresistance” (ACS Med Chem Lett, 2022).
Activity calls are given as the source filed them. No cut-off for these calls is given here.

Tests used:
HCT-116 [1] = assay: Cytotoxicity against human HCT-116 cells overexpressing human MDR1 assessed as DNA damage by measuring fluorescence intensity at 100 uM incubated for 30 mins by Hoechst 33342 staining accumulation assay; type: functional, cell-based
How it was run: (§1)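 Hoechst 33342 retention measured in paclitaxel-resistant HCT116tax cells and in HCT116 cells transfected with MDR1- or BCRP-expressing plasmids. The dye was read by its blue fluorescence without washing. Tariquidar (1 μM) and sodium orthovanadate (500 μM) served as reference inhibitors. Accumulation is expressed relative to the vanadate-induced fluorescence difference, set as 100%.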

HCT-116 [2] = assay: Cytotoxicity against in human HCT-116 cells overexpressing human BCRP assessed as DNA damage by measuring fluorescence intensity at 100 uM incubated for 30 mins by Hoechst 33342 staining accumulation assay; type: functional, cell-based; how it was run: as §1
[3] = Cytotoxicity against human HEK293 cells incubated for 48 hrs by MTT assay; type: toxicity, cell-based
HCT-116 [4] = assay: Cytotoxicity against human HCT-116 cells incubated for 48 hrs by MTT assay; type: functional, cell-based; settings: HCT-116, 48 h
How it was run: (§2)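 Wild-type HCT116 cells were exposed for 48 h in OptiMEM, with or without paclitaxel. Viability was read by MTT and normalised to wells containing 0.5% DMSO, taken as 100%.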

HCT116tax = assay: Cytotoxicity against paclitaxel-resistant human HCT116tax cells assessed as reduction on cell viability at 100 to 200 uM incubated for 48 hrs in presence of paclitaxel by MTT assay; type: functional, cell-based; settings: dose 100-200 µM
HCT-116 [5] = assay: Cytotoxicity against human HCT-116 cells assessed as reduction on cell viability at 100 uM incubated for 48 hrs in presence of paclitaxel by MTT assay; type: functional, cell-based; how it was run: as §2
[6] = Cytotoxicity against paclitaxel-resistant human HCT116tax cells incubated for 48 hrs by MTT assay; type: functional, cell-based
HCT-116 [7] = assay: Cytotoxicity against human HCT-116 cells overexpressing human MDR1 incubated for 48 hrs by MTT assay; type: functional, cell-based; settings: HCT-116, 48 h
[8] = Cytotoxicity against paclitaxel-resistant human HCT116tax cells assessed as DNA damage by measuring fluorescence intensity incubated for 30 mins by Hoechst 33342 staining accumulation assay; type: functional, cell-based; settings: 0.5 h; how it was run: as §1
HCT-116 [9] = assay: Cytotoxicity against human HCT-116 cells overexpressing human BCRP incubated for 48 hrs by MTT assay; type: functional, cell-based; settings: HCT-116, 48 h

## ORTHOVANADATE
HCT-116 [1]
  Activity: Active
HCT-116 [2]
  Activity: Active

## NC(=O)c1ncn([C@@H]2O[C@H](CO)[C@@H](O)[C@H]2O)n1 [RIBAVIRIN]
[3]
  EC50 at 48 h: > 100 µM
HCT-116 [4]
  EC50: > 100 µM
HCT116tax
  Activity: Active
HCT-116 [5]
  Activity: Active
[6]
  EC50: > 100 µM
HCT-116 [7]
  EC50: > 100 µM
HCT-116 [1]
  Activity: Active
HCT-116 [2]
  Activity: Active
[8]
  IC50: 5 µM
HCT-116 [9]
  EC50: > 100 µM

## Nc1ncnc2c1ncn2[C@@H]1O[C@H](COP(=O)(O)O)[C@@H](O)[C@H]1O [ADENOSINE PHOSPHATE]
[3]
  EC50 at 48 h: > 100 µM
HCT-116 [4]
  EC50: > 100 µM
HCT116tax
  Activity: Active
HCT-116 [5]
  Activity: Active
[6]
  EC50: > 100 µM
HCT-116 [7]
  EC50: > 100 µM
HCT-116 [1]
  Activity: Active
HCT-116 [2]
  Activity: Active
[8]
  IC50: 3.2 µM
HCT-116 [9]
  EC50: > 100 µM

## CC(C)[C@@H]1NC(=O)[C@@H]2CCCN2C1=O
[3]
  EC50 at 48 h: > 100 µM
HCT-116 [4]
  EC50: > 100 µM
HCT116tax
  Activity: Active
HCT-116 [5]
  Activity: Active
[6]
  EC50: > 100 µM
HCT-116 [7]
  EC50: > 100 µM
HCT-116 [1]
  Activity: Active
HCT-116 [2]
  Activity: Active
[8]
  IC50: 6.2 µM
HCT-116 [9]
  EC50: > 100 µM

## Nc1ncnc2c1ncn2COCCO
[3]
  EC50 at 48 h: > 100 µM
HCT-116 [4]
  EC50: > 100 µM
HCT116tax
  Activity: Active
HCT-116 [5]
  Activity: Active
[6]
  EC50: > 100 µM
HCT-116 [7]
  EC50: > 100 µM
HCT-116 [1]
  Activity: Active
HCT-116 [2]
  Activity: Active
[8]
  IC50: 7.3 µM
HCT-116 [9]
  EC50: > 100 µM

## NC(=O)c1ncn([C@@H]2O[C@H](CO)[C@@H](O)[C@H]2O)c1N [ACADESINE]
[3]
  EC50 at 48 h: > 100 µM
HCT-116 [4]
  EC50: > 100 µM
HCT116tax
  Activity: Active
HCT-116 [5]
  Activity: Active
[6]
  EC50: > 100 µM
HCT-116 [7]
  EC50: > 100 µM
HCT-116 [1]
  Activity: Active
HCT-116 [2]
  Activity: Active
[8]
  IC50: 5.3 µM
HCT-116 [9]
  EC50: > 100 µM
